The source of these data is PMC3334839 (The Journal of Neuroscience, 2012).

Substitutions are numbered along the chain they refer to.

Experiment [1] relates to native GlyRs in cultured spinal neurons. Description: Whole-cell patch-clamp of Gly-activated current. In kind it is cell-based, rat. Conditions: for average percent potentiation of IGly: concentration-response (Fig. 1E), EC2 Gly. An outline of the steps: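 Spinal cords from postnatal day 0 rats, papain-dissociated (20 U/ml, 37°C, 40 min). Plated at 300,000 cells/ml on poly-d-lysine in MEM/10% FBS, cultured ≥10 d, washed 30 min in external solution. Whole-cell, −60 mV, 20–22°C.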

The target of a further experiment is T1, rat α2 GlyR (Rattus norvegicus, UniProt P22771).
T1 sequence (P22771 28-452): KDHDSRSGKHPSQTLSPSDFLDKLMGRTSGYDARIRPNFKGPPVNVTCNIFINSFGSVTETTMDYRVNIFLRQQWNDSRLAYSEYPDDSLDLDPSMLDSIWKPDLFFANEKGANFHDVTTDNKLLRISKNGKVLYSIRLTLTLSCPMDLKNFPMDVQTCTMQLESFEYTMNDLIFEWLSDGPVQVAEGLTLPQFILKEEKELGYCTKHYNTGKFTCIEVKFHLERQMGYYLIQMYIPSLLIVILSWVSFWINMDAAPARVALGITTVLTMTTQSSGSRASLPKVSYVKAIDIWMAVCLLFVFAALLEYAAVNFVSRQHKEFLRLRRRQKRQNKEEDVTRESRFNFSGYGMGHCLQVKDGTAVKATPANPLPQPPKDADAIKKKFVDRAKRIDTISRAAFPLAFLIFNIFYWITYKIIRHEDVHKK
Description: Whole-cell patch-clamp of IGly in HEK-293 cells expressing α2 GlyRs. The experiment is classed as cell-based. Conditions: 10 μM AEA, 5 min sustained, EC2 Gly (20 μM), wild-type α2.

Experiment [2] concerns the target T2, S296A mutant human 5-HT3A receptor (Homo sapiens, UniProt P46098, S319A).
T2 sequence (P46098 24-478 S319A): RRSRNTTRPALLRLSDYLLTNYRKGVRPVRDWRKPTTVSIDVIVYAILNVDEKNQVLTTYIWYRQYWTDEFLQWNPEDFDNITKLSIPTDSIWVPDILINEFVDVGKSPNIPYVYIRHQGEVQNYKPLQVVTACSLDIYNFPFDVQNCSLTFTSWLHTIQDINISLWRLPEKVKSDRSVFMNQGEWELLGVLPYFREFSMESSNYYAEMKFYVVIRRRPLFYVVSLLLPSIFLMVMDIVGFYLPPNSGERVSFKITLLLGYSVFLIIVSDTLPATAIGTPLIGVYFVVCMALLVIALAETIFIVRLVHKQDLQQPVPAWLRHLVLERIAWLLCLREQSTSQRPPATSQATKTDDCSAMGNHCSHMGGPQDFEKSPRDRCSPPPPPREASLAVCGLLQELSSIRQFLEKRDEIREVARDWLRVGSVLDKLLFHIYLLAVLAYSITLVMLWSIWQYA
The experiment is classed as cell-based. Conditions: 0.1 μM AEA, vs wild-type. Put shortly:
(§1)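 Human 5-HT3A receptors (wild-type or point mutant made by site-directed mutagenesis) transfected into HEK-293 cells. Cells recorded 2 d later, trypsin/EDTA-treated 2 h before, lifted, superfused with HEPES-buffered saline (pH 7.4). Whole-cell, CsCl pipette, −60 mV, 20–22°C. 5-HT 30 μM pulses before, during and after continuous 5 min test compound (0.1 μM) incubation; 5–7 cells, mean ± SE.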

The target in the next experiment is T3, S307A mutant rat α3 GlyR (Rattus norvegicus, UniProt P24524, S329A).
T3 sequence (P24524 34-464 S329A): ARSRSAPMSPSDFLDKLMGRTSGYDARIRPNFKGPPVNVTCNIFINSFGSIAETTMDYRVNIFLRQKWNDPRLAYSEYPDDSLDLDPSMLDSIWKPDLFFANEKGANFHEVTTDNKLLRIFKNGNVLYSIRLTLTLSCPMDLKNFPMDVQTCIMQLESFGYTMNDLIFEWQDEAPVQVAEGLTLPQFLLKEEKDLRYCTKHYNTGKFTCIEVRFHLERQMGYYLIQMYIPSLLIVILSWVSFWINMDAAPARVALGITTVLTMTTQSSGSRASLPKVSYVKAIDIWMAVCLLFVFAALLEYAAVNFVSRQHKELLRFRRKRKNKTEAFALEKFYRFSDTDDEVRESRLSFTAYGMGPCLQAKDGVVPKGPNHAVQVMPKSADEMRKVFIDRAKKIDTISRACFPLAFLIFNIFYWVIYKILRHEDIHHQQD
Description: Whole-cell patch-clamp of IGly in HEK-293 cells expressing S307A mutant α3 GlyRs. The experiment is classed as cell-based. Conditions: 10 μM AEA, 5 min sustained, EC2 Gly (100 μM).

The target of another experiment is T4, human 5-HT3A receptor (Homo sapiens, UniProt P46098).
T4 sequence (P46098 24-478): T2 sequence (P46098 24-478 S319A) with A296S
In kind it is cell-based. Put shortly: as §1

As for `CCCCC/C=C\C/C=C\C/C=C\C/C=C\CCCC(=O)NCCO` [AEA, anandamide], the “time to maximal potentiation of IGly” value in experiment [1] (1 μM AEA sustained application) is 5 min. The “average percentage potentiation of IGly” value in experiment [1] (1 μM AEA, 5 min sustained application, EC2 Gly (Fig. 1C)) was 86 ± 24%; on rat α2 GlyR, 127 ± 37%. Also, the “percentage potentiation of IGly, initial value” in experiment [1] (1 μM AEA, after 1 min of AEA exposure, neurons) stood at 6 ± 6%. The “average percent potentiation of IGly” value in experiment [1] (1 μM AEA) was determined as 79 ± 19%; in experiment [1] (3 μM AEA) it was 236 ± 52%; in experiment [1] (10 μM AEA), 636 ± 87%; in experiment [1] (30 μM AEA), 800 ± 71%. In addition, the “effect of S296A mutation on AEA-induced inhibition of 5-HT-activated current” value in experiment [2] is “did not significantly alter”. Also, at S307A mutant rat α3 GlyR, the “AEA-induced potentiation of IGly” value amounted to 249 ± 48%. For the same compound, the “effect on 5-HT-activated current” value at human 5-HT3A receptor (0.1 μM AEA for 5 min, 5-HT 30 μM, wild-type) is reported as “gradually developing inhibition”. The “time to maximal inhibition of I5-HT” value on human 5-HT3A receptor (continuous exposure to 0.1 μM AEA) stood at 5 min.
